Results gathered from unrelated publications.
Lines come from different studies, so protocols differ.
Read-out: cell growth or viability

The IC50 of `N/C(=N\O)c1ccc(-c2cc(CNc3cccc4cccnc34)on2)cc1` is reported as 95100 nM (NCI-H460; MTS; 72 h).
For `Cc1nc(Nc2ncc(C(=O)Nc3c(C)cccc3Cl)s2)cc(N2CC[C@H](O)C2)n1`, the inhibition was 46% (RS4-11; ATP luminescence; 10 µM; 72 h).
For `CO[C@H]1[C@H](O[C@H]([C@H]2O[C@@H](n3ccc(=O)[nH]c3=O)[C@H](O)[C@@H]2O)[C@H](NCCCNC(=O)[C@@H](NC(=O)[C@@H](NC(=O)N[C@H](C(=O)O)C(C)C)[C@@H]2CCN=C(N)N2)[C@@H](OC(=O)CCCCCCCCCCCCN(O)C(=N)N)C(C)C)C(=O)O)O[C@H](CN)[C@H]1O`, the IC50 was 880 nM (MDA-MB-453; WST-1).
`Cc1cnc(CNC(=O)c2c(=O)c3ccc(N4CCCN(C)CC4)nc3n3c2sc2ccccc23)cn1` has an IC50 of 1000 nM (HK-1; MTS; 72 h).
The EC50 of `C[C@H](Nc1ccc2c(c1)OCCn1cc(N3C(=O)OC[C@H]3C(F)F)nc1-2)C(N)=O` is reported as 45.7 nM (MDA-MB-453; ATP luminescence; 5 days).
`COC(=O)[C@H]1[C@@H](O)[C@@]2(O)c3c(OC)cc(O[C@@H]4O[C@@H]([C@H](O)CO)CO[C@H]4OC)cc3O[C@@]2(c2ccc(OC)cc2)[C@@H]1c1ccccc1` has an IC50 of 5 nM (HK-1; MTS; 72 h).
With `CN1CCC(NC2CCc3[nH]c4c(C(N)=O)ccc(-c5ccccc5Cl)c4c3C2)CC1` (stereo not shown) the IC50 was 19.5 nM (MX1; 96 h).
For `CCCCCCCCCCCCCCCCCCOc1cccc(CC(=O)OCC[N+](CC)(CC)CC)c1`, the inhibition was 33% (NCI-H460; SRB; 10 µM).
With `COc1cccc2c1C(=O)c1c(O)c3c(c(O)c1C2=O)C[C@@](O)(C(=O)CO)C[C@@H]3O[C@H]1C[C@H](N)[C@H](O)[C@H](C)O1` the IC50 was 22.5 nM (MX1; 96 h).
With `CO[C@H]1[C@H](O[C@H]([C@H]2O[C@@H](n3ccc(=O)[nH]c3=O)[C@H](O)[C@@H]2O)[C@H](NCCCNC(=O)[C@@H](NC(=O)[C@@H](NC(=O)N[C@H](C(=O)O)C(C)C)[C@@H]2CCN=C(N)N2)[C@@H](O)C(C)C)C(=O)O)O[C@H](CN)[C@H]1O` the IC50 was > 35000 nM (MDA-MB-453; WST-1).
`Cc1sc2c(c1C)C(c1ccc(Cl)cc1)=N[C@@H](CC(=O)NCCCCNC(=O)COc1cccc3c1C(=O)N(C1CCC(=O)NC1=O)C3=O)c1nnc(C)n1-2` (stereo partly shown) has an IC50 of 2720 nM (MDA-MB-453; CCK-8; 72 h).
`Nc1ccn([C@@H]2O[C@H](CO)[C@@H](O)C2(F)F)c(=O)n1` gave an IC50 of 2030 nM (HCCC9810; CCK-8).
With `COc1cc([C@@H]2c3cc4c(cc3[C@@H](O[C@@H]3O[C@@H]5CO[C@@H](C)O[C@H]5[C@H](O)[C@H]3O)[C@H]3COC(=O)[C@H]23)OCO4)cc(OC)c1O` the IC50 was 590 nM (SNU-638; SRB; 72 h).
